Laboratory results from ChEMBL document CHEMBL1124688, “9,11-Epoxy-9-homo-14-thiaprost-5-enoic acid derivatives: potent thromboxane A2 antagonists” (J Med Chem, 1989).
“And” between values parts separate entries of the source, which are not always exact repeats. Identical values can stand only once.

Key:
Rattus norvegicus [1] = organism: Rattus norvegicus; assay: maximal contraction of rat stomach strip by 3 x 10e -7M serotonin; format: functional
Rattus norvegicus [2] = organism: Rattus norvegicus; assay: Concentration required to elicit 50% of the maximal contraction of rat stomach strip; format: functional
Method in brief: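 Rat stomach strip contraction was measured as the concentration giving 50% of the maximal contraction produced by 3×10^-7 M serotonin.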

Homo sapiens [3] = organism: Homo sapiens; assay: Percentage stimulation on the synthesis of PGE-2 was at a dose of 1000 uM; format: functional
Method in brief: (§1)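 Arachidonic acid metabolism was measured in a lysed platelet preparation. Thromboxane synthesis (as TxB2) and PGE2 production were determined at each listed test concentration.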

[4] = tested on: thromboxane-A synthase (Homo sapiens); assay: Percent inhibition on the synthesis of thromboxane B2 at a dose of 100 uM
Homo sapiens [5] = organism: Homo sapiens; assay: Percentage stimulation on the synthesis of PGE-2 was at a dose of 100 uM; format: functional; method in brief: as §1
Homo sapiens [6] = organism: Homo sapiens; assay: Percentage stimulation on the synthesis of PGE-2 at a dose of 10 uM; format: functional; method in brief: as §1
[7] = tested on: thromboxane-A synthase (Homo sapiens); assay: Percent inhibition on the synthesis of thromboxane B2 at a dose of 1000 uM
[8] = tested on: thromboxane-A synthase (Homo sapiens); assay: Percent inhibition on the synthesis of thromboxane B2 at a dose of 10 uM
Cavia porcellus [9] = assay: Change in mean arterial blood pressure(MABP) in guinea pigs by 1 mg/kg of intravenously administered compound; activity MABP; format: functional, Artery; settings: route intravenous
Method in brief: (§2)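 Anesthetized guinea pigs were challenged with arachidonic acid, and lung mechanics (lung resistance, dynamic compliance) and mean arterial blood pressure were recorded. Compounds were given as a 1.0 mg/kg rapid iv infusion, with n = 5 versus vehicle. Inhibition above 100% denotes reversal of the blood-pressure response.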

Homo sapiens [10] = organism: Homo sapiens; assay: In vitro evaluation for arachidonic acid induced platelet aggregation of human platelet-rich plasma; format: functional; settings: read-out: I50
Method in brief: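 Human platelet-rich plasma was aggregated with arachidonic acid (800 μM). An ADP (20 μM)-induced aggregation run served as a counter-screen.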

Cavia porcellus [11] = assay: Change in mean arterial blood pressure(MABP) in guinea pigs by 1 mg/kg of intravenously administered compound; format: functional, Artery; settings: route intravenous; method in brief: as §2
Thromboxane A2 receptor = target: T1, Thromboxane A2 receptor (Homo sapiens, UniProt P21731); assay: Inhibition of specific binding of HSQ(5,6-di-3H-SQ 29,548) in washed platelets; set-up: species or system Cavia porcellus
T1 sequence (P21731 whole entry): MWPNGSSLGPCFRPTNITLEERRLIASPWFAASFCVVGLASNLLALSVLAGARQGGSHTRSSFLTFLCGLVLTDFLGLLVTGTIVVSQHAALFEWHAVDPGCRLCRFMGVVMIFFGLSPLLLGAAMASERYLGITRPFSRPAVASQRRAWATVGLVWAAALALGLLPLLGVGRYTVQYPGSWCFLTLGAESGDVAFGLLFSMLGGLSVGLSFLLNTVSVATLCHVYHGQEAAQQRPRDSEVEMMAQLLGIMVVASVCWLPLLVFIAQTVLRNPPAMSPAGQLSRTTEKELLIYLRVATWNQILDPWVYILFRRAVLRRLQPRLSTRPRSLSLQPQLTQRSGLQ

Cavia porcellus [12] = assay: Inhibition of arachidonic acid-induced response in guinea pigs by 1 mg/kg of intravenously administered compound; format: functional; set-up: scale not given: the % may be the effect or the level left; settings: route intravenous; method in brief: as §2
Homo sapiens [13] = organism: Homo sapiens; assay: Percent inhibition on the synthesis of thromboxane B2 at a dose of 100 uM; format: functional; method in brief: as §1
Homo sapiens [14] = organism: Homo sapiens; assay: Percent inhibition on the synthesis of thromboxane B2 at a dose of 1000 uM; format: functional; method in brief: as §1
Homo sapiens [15] = organism: Homo sapiens; assay: Percent inhibition on the synthesis of thromboxane B2 at a dose of 10 uM; format: functional; method in brief: as §1
Cavia porcellus [16] = organism: Cavia porcellus; assay: In vitro evaluation for antagonist activity against the contraction-induced by 9,11-azo-PGH2 (0.1 ug/mL); format: functional; settings: read-out: I50
Method in brief: (§3)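 Guinea pig trachea spirals were contracted by either 9,11-azo-PGH2 (a stable PGH2/TxA2 mimetic) or histamine, and compounds were tested for blockade of these contractions.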

Cavia porcellus [17] = organism: Cavia porcellus; assay: In vitro evaluation for antagonist activity against the contraction-induced by histamine (1 ug/mL); format: functional; settings: read-out: I50; method in brief: as §3
[18] = target: Thromboxane A2 receptor (Homo sapiens) (UniProt P21731); assay: Compound was evaluated for inhibition of specific binding of HSQ (5,6-di-3H-SQ 29,548) in washed platelets
Cavia porcellus [19] = organism: Cavia porcellus; assay: Duration of action of compound for Inhibition of arachidonic acid-induced response in guinea pigs; format: functional
Cavia porcellus [20] = assay: Change in mean arterial blood pressure in guinea pigs by 1 mg/kg of intravenously administered compound; format: functional, Artery; settings: route intravenous; method in brief: as §2

Question: Which Contraction (Rattus norvegicus [1]) does the source give for CSCSCC1C2CCC(O2)C1C/C=C\CCCC(=O)O (centres undefined) here?
Answer: 28%

Question: With CC/C=C/CCSCC1C2CCC(O2)C1CC=CCCCC(=O)O (centres undefined) as the compound, how does the A50 (Rattus norvegicus [2]) read?
Answer: 0.04 µM

Question: With O=C(O)CCCC=CCC1C2CCC(O2)C1CSC/C=C/c1ccccc1 (centres undefined) as the compound, how does the A50 (Rattus norvegicus [2]) read?
Answer: 0.7 µM

Question: Which A50 (Rattus norvegicus [2]) does the source give for O=C(O)CCC/C=C\CC1C2CCC(O2)C1CSc1ccccc1 (centres undefined) here?
Answer: 0.8 µM

Question: Which Contraction (Rattus norvegicus [1]) does the source give for CCSCC1C2CCC(O2)C1C/C=C\CCCC(=O)O (centres undefined) here?
Answer: 13%

Question: With CCCCCCSC[C@H]1C2CC[C@@H](O2)[C@H]1C/C=C\CCCC(=O)O (single isomer, unassigned; (+)) [listing 1 of 2 here] as the compound, how does the Contraction (Rattus norvegicus [1]) read?
Answer: 6%

Question: With CCCCCCSC[C@H]1C2CC[C@@H](O2)[C@H]1C/C=C\CCCC(=O)O (single isomer, unassigned; (+)) [listing 2 of 2 here] as the compound, how does the Stimulation (Homo sapiens [3]) read?
Answer: -51%

Question: What about the inhibition [4] of the same compound?
Answer: 45%

Question: And the Stimulation (Homo sapiens [5])?
Answer: 44%

Question: What about the Stimulation (Homo sapiens [6]) of the same compound?
Answer: 27%

Question: And the inhibition [7]?
Answer: 75%

Question: And the inhibition [8]?
Answer: 33%

Question: For CCCSCC1C2CCC(O2)C1C/C=C\CCCC(=O)O (centres undefined), which Activity (Cavia porcellus [9]) is on record?
Answer: 50%

Question: What about the IC50 (Homo sapiens [10]) of the same compound?
Answer: 700 nM

Question: And the Agonist activity (Cavia porcellus [11])?
Answer: 50%

Question: And the Kd (Thromboxane A2 receptor)?
Answer: 97 nM

Question: What about the Activity (Cavia porcellus [12]) of the same compound?
Answer: 131% and 97%

Question: Which inhibition (Homo sapiens [13]) does the source give for CCCCCSCCC1C2CCC(O2)C1C/C=C\CCCC(=O)O (centres undefined) here?
Answer: 80%

Question: What about the inhibition (Homo sapiens [14]) of the same compound?
Answer: 90%

Question: What about the Stimulation (Homo sapiens [3]) of the same compound?
Answer: -75%

Question: What about the Stimulation (Homo sapiens [5]) of the same compound?
Answer: -45%

Question: What about the Stimulation (Homo sapiens [6]) of the same compound?
Answer: 13%

Question: What about the inhibition (Homo sapiens [15]) of the same compound?
Answer: 33%

Question: CCC/C=C(\C)CSCC1C2CCC(O2)C1CC=CCCCC(=O)O (centres undefined) was tested. Which A50 (Rattus norvegicus [2]) did it give?
Answer: 46 µM

Question: What about the IC50 (Cavia porcellus [16]) of the same compound?
Answer: 1600 nM

Question: And the IC50 (Cavia porcellus [17])?
Answer: > 100000 nM

Question: With CSCC1C2CCC(O2)C1C/C=C\CCCC(=O)O (centres undefined) as the compound, how does the Contraction (Rattus norvegicus [1]) read?
Answer: 30%

Question: How did the A50 (Rattus norvegicus [2]) turn out when O=C(O)CCC/C=C\CC1C2CCC(O2)C1CSCCc1ccccc1 (centres undefined) was run?
Answer: 23 µM

Question: For CCC/C=C/CSCC1C2CCC(O2)C1CC=CCCCC(=O)O (centres undefined), which Kd [18] is on record?
Answer: 3.1 nM

Question: What about the A50 (Rattus norvegicus [2]) of the same compound?
Answer: 26 µM

Question: And the Duration (Cavia porcellus [19])?
Answer: <60 min

Question: What about the “Activity MABP” value (Cavia porcellus [20]) of the same compound?
Answer: 76% and 192%

Question: And the IC50 (Cavia porcellus [16])?
Answer: 400 nM

Question: And the IC50 (Cavia porcellus [17])?
Answer: > 100000 nM
